Reference: ChEMBL document CHEMBL4004869, “3-Phenylalkyl-2H-chromenes and -chromans as novel rhinovirus infection inhibitors” (Bioorg Med Chem, 2017)
pIC50: −log10 of the molar value.

system: rhinovirus B14; assay: Antiviral activity against HRV 14 infected in human HeLa cells at MNCC after 72 hrs by plaque reduction assay relative to control; assay type: functional; parameters: scale not given: the % may be the effect or the level left; conditions: not given
How it was run: (§1)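 Plaque reduction in HeLa monolayers infected with virus giving about 100 plaques per well. Compound tested dose-dependently starting from the maximum non-cytotoxic concentration, with ethanol stocks diluted in medium just before use. IC50 is the dose cutting plaque number by 50%, read from log concentration versus percent plaque reduction. Where 50% is not reached, percent inhibition at MNCC is given. Two independent assays in triplicate, mean ± SD.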

SMILES | Activity
c1ccc(CCCCC2COc3ccccc3C2)cc1 (configuration not stated) | 25%
c1ccc(CCCC2COc3ccccc3C2)cc1 (configuration not stated) | 37%
C1=C(CCCCCc2ccccc2)COc2ccccc21 | 37%
C1=C(CCc2ccccc2)COc2ccccc21 | 26%
c1ccc(CCC2COc3ccccc3C2)cc1 (configuration not stated) | 16%

system: rhinovirus B14; assay: Antiviral activity against HRV 14 infected in human HeLa cells after 72 hrs by plaque reduction assay; assay type: functional, cell-based; conditions: not given; how it was run: as §1

SMILES | Activity
c1ccc(CCCCCC2COc3ccccc3C2)cc1 (configuration not stated) | Dose-dependent effect
c1ccc(CCCCC2COc3ccccc3C2)cc1 (configuration not stated) | Dose-dependent effect
Clc1ccc2c(c1)CC(CCCc1ccccc1)CO2 (configuration not stated) | Dose-dependent effect
c1ccc(CCCC2COc3ccccc3C2)cc1 (configuration not stated) | Dose-dependent effect
C1=C(CCCCCc2ccccc2)COc2ccccc21 | Dose-dependent effect
C1=C(CCc2ccccc2)COc2ccccc21 | Dose-dependent effect
C1=C(CCCc2ccccc2)COc2ccccc21 | Dose-dependent effect
C1=C(CCCCc2ccccc2)COc2ccccc21 | Dose-dependent effect
Clc1ccc(CCCC2COc3ccc(Cl)cc3C2)cc1 (configuration not stated) | Dose-dependent effect
c1ccc(CCC2COc3ccccc3C2)cc1 (configuration not stated) | Dose-dependent effect

same assay, conditions: Rhinovirus B, HeLa, 72 h; read-out: IC50

SMILES | pIC50
c1ccc(CCCCCC2COc3ccccc3C2)cc1 (configuration not stated) | 4.48
c1ccc(CCCCC2COc3ccccc3C2)cc1 (configuration not stated) | < 4.30
Clc1ccc2c(c1)CC(CCCc1ccccc1)CO2 (configuration not stated) | 4.60
c1ccc(CCCC2COc3ccccc3C2)cc1 (configuration not stated) | < 4.00
C1=C(CCCCCc2ccccc2)COc2ccccc21 | < 4.30
C1=C(CCc2ccccc2)COc2ccccc21 | < 4.60
C1=C(CCCc2ccccc2)COc2ccccc21 | 4.39
C1=C(CCCCc2ccccc2)COc2ccccc21 | 4.90
Clc1ccc(CCCC2COc3ccc(Cl)cc3C2)cc1 (configuration not stated) | 4.52
c1ccc(CCC2COc3ccccc3C2)cc1 (configuration not stated) | < 5.51

same assay, conditions: hela

SMILES | IC50
C/C(=C\c1ccccc1)C1=Cc2ccccc2OC1 | Not Active

system: rhinovirus A1B; assay: Antiviral activity against HRV 1B infected in human HeLa cells after 72 hrs by plaque reduction assay; assay type: functional, cell-based; conditions: not given
How it was run: as §1, with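 “use.” for “use. IC50 is the dose cutting plaque number by 50%, read from log concentration versus percent plaque reduction.”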

SMILES | Activity
c1ccc(CCCCCC2COc3ccccc3C2)cc1 (configuration not stated) | Dose-dependent effect
c1ccc(CCCCC2COc3ccccc3C2)cc1 (configuration not stated) | Dose-dependent effect
Clc1ccc2c(c1)CC(CCCc1ccccc1)CO2 (configuration not stated) | Dose-dependent effect
c1ccc(CCCC2COc3ccccc3C2)cc1 (configuration not stated) | Dose-dependent effect
C1=C(CCCCCc2ccccc2)COc2ccccc21 | Dose-dependent effect
C1=C(CCc2ccccc2)COc2ccccc21 | Dose-dependent effect
C1=C(CCCc2ccccc2)COc2ccccc21 | Dose-dependent effect
C1=C(CCCCc2ccccc2)COc2ccccc21 | Dose-dependent effect
Clc1ccc(CCCC2COc3ccc(Cl)cc3C2)cc1 (configuration not stated) | Dose-dependent effect
c1ccc(CCC2COc3ccccc3C2)cc1 (configuration not stated) | Dose-dependent effect

same assay, conditions: Rhinovirus A, HeLa, 72 h; read-out: IC50

SMILES | pIC50
c1ccc(CCCCCC2COc3ccccc3C2)cc1 (configuration not stated) | 5.32
c1ccc(CCCCC2COc3ccccc3C2)cc1 (configuration not stated) | 6.15
Clc1ccc2c(c1)CC(CCCc1ccccc1)CO2 (configuration not stated) | 5.75
c1ccc(CCCC2COc3ccccc3C2)cc1 (configuration not stated) | 5.02
C1=C(CCCCCc2ccccc2)COc2ccccc21 | 6.25
C1=C(CCc2ccccc2)COc2ccccc21 | 6.32
C1=C(CCCc2ccccc2)COc2ccccc21 | 5.63
C1=C(CCCCc2ccccc2)COc2ccccc21 | 6.27
Clc1ccc(CCCC2COc3ccc(Cl)cc3C2)cc1 (configuration not stated) | 6.25
c1ccc(CCC2COc3ccccc3C2)cc1 (configuration not stated) | 6.31

same assay, conditions: hela

SMILES | IC50
C/C(=C\c1ccccc1)C1=Cc2ccccc2OC1 | Not Active
O=C(/C=C/C1=Cc2ccccc2OC1)c1ccccc1 | Not Active

system: not listed separately; assay: Selectivity index, ratio of CC50 for human HeLa cells to IC50 for HRV 1B infected in human HeLa cells; conditions: not given
How it was run: (§2)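 Selectivity index is CC50 (XTT, HeLa) divided by IC50 from HeLa plaque reduction against the stated serotype.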

SMILES | Ratio CC50/IC50
c1ccc(CCCCCC2COc3ccccc3C2)cc1 (configuration not stated) | 42.19
c1ccc(CCCCC2COc3ccccc3C2)cc1 (configuration not stated) | 140.84
Clc1ccc2c(c1)CC(CCCc1ccccc1)CO2 (configuration not stated) | 111.73
c1ccc(CCCC2COc3ccccc3C2)cc1 (configuration not stated) | 20.85
C1=C(CCCCCc2ccccc2)COc2ccccc21 | 178.57
C1=C(CCc2ccccc2)COc2ccccc21 | 104.17
C1=C(CCCc2ccccc2)COc2ccccc21 | 84.39
C1=C(CCCCc2ccccc2)COc2ccccc21 | 185.18
Clc1ccc(CCCC2COc3ccc(Cl)cc3C2)cc1 (configuration not stated) | 357.14
c1ccc(CCC2COc3ccccc3C2)cc1 (configuration not stated) | 12.75

system: not listed separately; assay: Cytotoxicity against human HeLa cells assessed as changes in morphology after 3 days by microscopic method; assay type: cell-based; conditions: read-out: MNCC
How it was run: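 HeLa cytotoxicity by XTT colorimetric assay plus microscopy after 3 days at 37 °C. MNCC is the highest concentration leaving morphology and viability of all cells unaffected. CC50 is the dose reducing viability by 50% of untreated controls. Two independent assays in triplicate.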

SMILES | MNTC at 72 h
C/C(=C\c1ccccc1)C1=Cc2ccccc2OC1 | 12.5 µM
c1ccc(CCCCCC2COc3ccccc3C2)cc1 (configuration not stated) | 100 µM
c1ccc(CCCCC2COc3ccccc3C2)cc1 (configuration not stated) | 50 µM
Clc1ccc2c(c1)CC(CCCc1ccccc1)CO2 (configuration not stated) | 100 µM
c1ccc(CCCC2COc3ccccc3C2)cc1 (configuration not stated) | 100 µM
C1=C(CCCCCc2ccccc2)COc2ccccc21 | 50 µM
C1=C(CCc2ccccc2)COc2ccccc21 | 25 µM
C1=C(CCCc2ccccc2)COc2ccccc21 | 100 µM
C1=C(CCCCc2ccccc2)COc2ccccc21 | 50 µM
Clc1ccc(CCCC2COc3ccc(Cl)cc3C2)cc1 (configuration not stated) | 100 µM
O=C(/C=C/C1=Cc2ccccc2OC1)c1ccccc1 | 25 µM
c1ccc(CCC2COc3ccccc3C2)cc1 (configuration not stated) | 3.12 µM

system: not listed separately; assay: Selectivity index, ratio of CC50 for human HeLa cells to IC50 for HRV 14 infected in human HeLa cells; conditions: not given; how it was run: as §2

SMILES | Ratio CC50/IC50
c1ccc(CCCCCC2COc3ccccc3C2)cc1 (configuration not stated) | 6.05
Clc1ccc2c(c1)CC(CCCc1ccccc1)CO2 (configuration not stated) | 8
C1=C(CCCc2ccccc2)COc2ccccc21 | 4.94
C1=C(CCCCc2ccccc2)COc2ccccc21 | 7.87
Clc1ccc(CCCC2COc3ccc(Cl)cc3C2)cc1 (configuration not stated) | 6.67

system: not listed separately; assay: Cytotoxicity against human HeLa cells assessed as reduction in cell viability by XTT assay; assay type: cell-based; conditions: not given
How it was run: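 HeLa cytotoxicity by XTT colorimetric assay plus microscopy after 3 days at 37 °C. MNCC is the highest concentration leaving morphology and viability of all cells unaffected. Two independent assays in triplicate.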

SMILES | CC50
C/C(=C\c1ccccc1)C1=Cc2ccccc2OC1 | 25 µM
c1ccc(CCCCCC2COc3ccccc3C2)cc1 (configuration not stated) | 200 µM
c1ccc(CCCCC2COc3ccccc3C2)cc1 (configuration not stated) | 100 µM
Clc1ccc2c(c1)CC(CCCc1ccccc1)CO2 (configuration not stated) | 200 µM
c1ccc(CCCC2COc3ccccc3C2)cc1 (configuration not stated) | 200 µM
C1=C(CCCCCc2ccccc2)COc2ccccc21 | 100 µM
C1=C(CCc2ccccc2)COc2ccccc21 | 50 µM
C1=C(CCCc2ccccc2)COc2ccccc21 | 200 µM
C1=C(CCCCc2ccccc2)COc2ccccc21 | 100 µM
Clc1ccc(CCCC2COc3ccc(Cl)cc3C2)cc1 (configuration not stated) | 200 µM
O=C(/C=C/C1=Cc2ccccc2OC1)c1ccccc1 | 50 µM
c1ccc(CCC2COc3ccccc3C2)cc1 (configuration not stated) | 6.25 µM
